Published values gathered from unrelated publications.
Compare with care: the assays were run in different laboratories.
Cell line: CCRF-CEM
Observed: cell growth or viability

SMILES	method	time	IC50 [µM]
CC(=O)O[C@H]1C(=O)[C@@]2(C)[C@H]([C@H](OC(=O)c3ccccc3)[C@]3(O)C[C@H](OC(=O)[C@H](O)[C@@H](NC(=O)c4ccccc4)c4ccccc4)C(C)=C1C3(C)C)[C@]1(OC(C)=O)CO[C@@H]1C[C@@H]2O	MTT	48 h	0.31
COc1ccccc1CCc1cc(C#N)c(N)s1	–	48 h	6.8
O=C1C(=Cc2ccccc2)CN(C(=O)CCCCCCC(=O)N2CC(=Cc3ccccc3)C(=O)C(=Cc3ccccc3)C2)CC1=Cc1ccccc1	–	72 h	2.28
COC(=O)c1cc(-c2cc(OC)ccc2OC)sc1N	–	48 h	30
Cc1ccc(C=C2SC(=O)N(CC(=O)Nc3ccc(Cl)cc3C(F)(F)F)C2=O)cc1	MTT	48 h	31.8
COc1cccc(C(=O)c2cc3c(-c4ccccc4)c(OC)ccc3o2)c1	–	72 h	5.4
N#Cc1cc(CCc2ccccc2)sc1N	–	48 h	32
COc1ccc(C(=O)c2cc3c(-c4ccccc4)c(OC)ccc3o2)cc1	–	72 h	1.5
O=C(CN1C(=O)SC(=Cc2ccccc2)C1=O)Nc1ccc(Cl)cc1C(F)(F)F	MTT	48 h	47.5
CC[C@]1(O)C[C@@H]2CN(CCc3c([nH]c4ccccc34)[C@@](C(=O)OC)(c3cc4c(cc3OC)N(C)[C@H]3[C@@](O)(C(=O)OC)[C@H](OC(C)=O)[C@]5(CC)C=CCN6CC[C@]43[C@@H]65)C2)C1	MTT	72 h	0.002
COc1ccc2oc(C(=O)c3ccccc3)cc2c1-c1ccccc1	–	72 h	> 50
O=C1C(=Cc2ccccc2)CN(C(=O)CC(=O)N2CC(=Cc3ccccc3)C(=O)C(=Cc3ccccc3)C2)CC1=Cc1ccccc1	–	72 h	0.2
COc1cc(OC)cc(C(=O)c2cc3c(-c4ccccc4)c(OC)ccc3o2)c1	–	72 h	> 50
CCC[C@H](Nc1nc(-c2ccc(NC(=O)NCC)c(OC)c2)ncc1C)c1cccnc1	fluorescence	72 h	0.0036
COc1ccc(OC)c(-c2cc(C#N)c(N)s2)c1	–	48 h	12
O=C1C(=Cc2ccccc2)CN(C(=O)C=CC=CC(=O)N2CC(=Cc3ccccc3)C(=O)C(=Cc3ccccc3)C2)CC1=Cc1ccccc1	–	72 h	39.2
CCOC(=O)c1c(N)sc(CCc2cc(OC)ccc2OC)c1C(=O)OCC	–	48 h	20
Cc1ccc(C=C2SC(=O)N(CC(=O)Nc3ccc(F)cc3F)C2=O)cc1C	MTT	48 h	31.9
CCOC(=O)c1cc(CCc2cc(OC)ccc2OC)sc1N	–	48 h	0.4
COc1cccc(C(=O)c2cc3c(-c4ccccc4)c(O)ccc3o2)c1	–	72 h	35
O=C1NCCc2[nH]c(-c3ccncc3)cc21	–	–	2.5
COc1ccc(CCc2cc(C#N)c(N)s2)cc1	–	48 h	7.2
